Measurements gathered from unrelated publications.
Lines come from different studies, so protocols differ. ≈ marks a conversion by molar mass, not a printed value.
Organism: Staphylococcus aureus

CC1(C)S[C@@H]2[C@H](NC(=O)[C@H](N)c3ccccc3)C(=O)N2[C@H]1C(=O)O — inhibition zone (microbial growth, well diffusion; ATCC25923; 60000 µg/mL): 35 mm
O=C(O)c1cn(C2CC2)c2cc(N3CCNCC3)c(F)cc2c1=O — inhibition zone (microbial growth; SG511; 5 µg/mL, 20 h): 25 mm
CC1(c2ccccc2O)Nn2c(nc(-c3ccc(Cl)cc3)c(C#N)c2=O)N1C(Cc1c[nH]c2ccccc12)C(=O)O (stereo not drawn) — MBC (microbial killing; drug-resistant strain): 100 µg/mL
O=C(O)c1cn(C2CC2)c2cc(N3CCNCC3)c(F)cc2c1=O — MBC (microbial killing): 0.019 µg/mL
Cc1c(NN=C(C#N)C2=NC(=O)CS2)c(=O)n(-c2ccccc2)n1C — MBC (microbial killing, broth dilution): 1 µg/mL
CN[C@H](CC(C)C)C(=O)N[C@H]1C(=O)N[C@@H](CC(N)=O)C(=O)N[C@H]2C(=O)N[C@H]3C(=O)N[C@H](C(=O)N[C@H](C(=O)O)c4cc(O)cc(O)c4-c4cc3ccc4O)[C@H](O)c3ccc(c(Cl)c3)Oc3cc2cc(c3O[C@@H]2O[C@H](CO)[C@@H](O)[C@H](O)[C@H]2O[C@H]2C[C@](C)(N)[C@H](O)[C@H](C)O2)Oc2ccc(cc2Cl)[C@H]1O — MBC (microbial killing, broth dilution; ATCC6538): 2 µM
CCOC(=O)C1=C(C)N2NC(c3ccccc3O)N(C(Cc3c[nH]c4ccccc34)C(=O)O)C2=NC1c1ccc(Cl)cc1 (stereo not drawn) — MBC (microbial killing; drug-resistant strain): 100 µg/mL
O=C(Sc1cccccc1=O)c1ccccc1 — MIC80 (microbial growth, broth dilution; ATCC29213): 13.2 µM (≈ 3.2 µg/mL)
O[C@]12C=C(c3nccc4c3[nH]c3ccccc34)[C@@H]3CCN(CCCC/C=C\CC1)C[C@@]31C[C@@H]3/C=C\CCCCN3[C@H]12 — IC50 (microbial growth; MRSA; drug-resistant strain): 0.7 µg/mL (≈ 1.28 µM)
COc1ccccc1Nc1cccc2nccnc12 — EC50 (microbial growth; RN4220): 20 µM
CC(=O)Oc1cccc2c1[nH]c1c(C3=C[C@@]4(OC(C)=O)CC/C=C\CCCCN5CC[C@@H]3[C@]3(C[C@@H]6/C=C\CCCCN6[C@H]34)C5)nccc12 — MFC (microbial killing; MRSA; drug-resistant strain): > 20 µg/mL
O=C(O)c1cn(C2CC2)c2cc(N3CCNCC3)c(F)cc2c1=O — IC50 (microbial growth; ATCC29213): 0.13 µg/mL (≈ 0.392 µM)
